Key:
[1] = Permeability from apical to basolateral side of dog MDCK2 cell monolayer assessed as intact drug level in basolateral compartment after 6 hrs; format: ADME, cell-based, Canis lupus familiaris; conditions: mdck-ii
Procedure, shortened: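 MDCK-2 monolayers were grown in DMEM with 10% FBS, seeded at 5 × 10⁵ cells/cm² on 24-mm Transwell inserts, and used at TER 100-300 Ω·cm² (10-20 days). Apical dosing was formally 30-50 µM compound in HBSS with 0.1% DMSO. After 6 h, basolateral solution was analysed by HPLC-UV at 300/370 nm and quantified against standard curves (quantification limit 0.2 µM).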

[2] = Solubility in Hanks balanced salt solution at 1 mg after 24 hrs; format: physicochemical
[3] = Chemical stability assessed as half life of hydrolysis; format: physicochemical
Procedure, shortened: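 UV-vis spectra (190-500 nm) followed in PBS (20 mM, pH 7.0, ionic strength 0.1 M with KCl)/CH₃CN 1:1 at 25 °C. The reaction was started by adding substrate freshly dissolved in acetonitrile, to a final (3-8) × 10^-5 M. Observed first- and second-step hydrolysis rate constants came from fitting the spectral data to a kinetic equation, and half-life was derived from them.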

Caco-2 = experiment: Permeability from apical to basolateral side of human Caco-2 cell monolayer assessed as intact drug level in basolateral compartment after 6 hrs; format: ADME, cell-based; conditions: caco-2, 6 h
Procedure, shortened: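 Caco-2 cells were cultured in DMEM with 10% FBS, seeded at 3 × 10⁵ cells/cm² on 24-mm Transwell inserts, and tested at TER 1.5-2 kΩ·cm² (10-20 days). Compound at formally 30-50 µM in HBSS with 0.1% DMSO was placed apically. Basolateral content at 6 h was measured by HPLC-UV (300/370 nm) against standard curves; quantification limit 0.2 µM.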

[4] = Permeability from apical to basolateral side of dog MDCK1 cell monolayer assessed as intact drug level in basolateral compartment after 6 hrs; format: ADME, cell-based, Canis lupus familiaris; conditions: mdck1, 6 h
Procedure, shortened: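 MDCK-1 cells in DMEM with 10% FBS were seeded at 3 × 10⁵ cells/cm² on 24-mm Transwell inserts and used at TER ~10-15 kΩ·cm² (10-20 days). Compound was applied apically at formally 30-50 µM in HBSS with 0.1% DMSO. Basolateral fluid was taken at 6 h and quantified by HPLC-UV (300/370 nm) against standard curves; quantification limit 0.2 µM.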

Structure (SMILES) | solubility at 24 h [2] [µM] | also measured
CC(C)(C)OC(=O)NCCCC(=O)Oc1cc(-c2oc3cc(O)cc(O)c3c(=O)c2O)ccc1O | – | t1/2 [3]: 2.08 h
CC(C)(C)OC(=O)NCCCCCC(=O)Oc1cc(-c2oc3cc(O)cc(O)c3c(=O)c2O)ccc1O | – | t1/2 [3]: 3.67 h
CC(C)(C)OC(=O)N[C@H]1CC[C@@H](C(=O)Oc2cc(-c3oc4cc(O)cc(O)c4c(=O)c3O)ccc2O)CC1 | – | t1/2 [3]: 3.31 h
CC(C)(C)OC(=O)Nc1ccc(C(=O)Oc2cc(-c3oc4cc(O)cc(O)c4c(=O)c3O)ccc2O)cc1 | 0.4 | –
Nc1ccc(C(=O)Oc2cc(-c3oc4cc(O)cc(O)c4c(=O)c3O)ccc2O)cc1 | 1.5 | –
CC(=O)Oc1cc(OC(C)=O)c2c(=O)c(OC(C)=O)c(-c3ccc(OC(C)=O)c(OC(=O)c4ccc(N)cc4)c3)oc2c1 | 1 | –
O=c1c(O)c(-c2ccc(O)c(O)c2)oc2cc(O)cc(O)c12 [QUERCETIN] | 2.3 | Activity (Caco-2): 1%; Activity [4]: 0.9%; Activity [1]: 2.7%

Continued, in another order:

solubility at 24 h [2] [µM] | Structure (SMILES) | also measured
1.1 | CC(=O)Oc1cc(OC(C)=O)c2c(=O)c(OC(C)=O)c(-c3ccc(OC(C)=O)c(OC(C)=O)c3)oc2c1 | Activity [1]: 0.5%
12 | CC(=O)Oc1cc(OC(C)=O)c2c(=O)c(OC(C)=O)c(-c3ccc(OC(C)=O)c(OC(=O)[C@@H](C)NC(=O)OC(C)(C)C)c3)oc2c1 | –
0.4 | CC(=O)Oc1cc(OC(C)=O)c2c(=O)c(OC(C)=O)c(-c3ccc(OC(C)=O)c(OC(=O)c4ccc(NC(=O)OC(C)(C)C)cc4)c3)oc2c1 | –
2.5 | CC(=O)Oc1cc(OC(C)=O)c2c(=O)c(OC(C)=O)c(-c3ccc(OC(C)=O)c(OC(=O)CCCNC(=O)OC(C)(C)C)c3)oc2c1 | –
3.9 | CC(=O)Oc1cc(OC(C)=O)c2c(=O)c(OC(C)=O)c(-c3ccc(OC(C)=O)c(OC(=O)CCCCCNC(=O)OC(C)(C)C)c3)oc2c1 | –
0.8 | CC(=O)Oc1cc(OC(C)=O)c2c(=O)c(OC(C)=O)c(-c3ccc(OC(C)=O)c(OC(=O)[C@H]4CC[C@@H](NC(=O)OC(C)(C)C)CC4)c3)oc2c1 | –

Source: ChEMBL document CHEMBL1140605, “Ester-based precursors to increase the bioavailability of quercetin” (J Med Chem, 2007)
